Measured values from ChEMBL document CHEMBL3758131, “Towards new 5-HT7 antagonists among arylsulfonamide derivatives of (aryloxy)ethyl-alkyl amines: Multiobjective based design, synthesis, and antidepressant and anxiolytic properties” (Eur J Med Chem, 2016).
The source made the active and inactive calls. The calls are words filed in the database; no cut-off is given here.

What was measured:
[1] = biological target: 5-hydroxytryptamine receptor 2A (Homo sapiens, UniProt P28223); assay: Displacement of [3H]-Ketanserin from human 5-HT2A receptor expressed in HEK293 cells after 1 hr; assay type: cell-based
Sequence of 5-hydroxytryptamine receptor 2A (P28223 whole entry): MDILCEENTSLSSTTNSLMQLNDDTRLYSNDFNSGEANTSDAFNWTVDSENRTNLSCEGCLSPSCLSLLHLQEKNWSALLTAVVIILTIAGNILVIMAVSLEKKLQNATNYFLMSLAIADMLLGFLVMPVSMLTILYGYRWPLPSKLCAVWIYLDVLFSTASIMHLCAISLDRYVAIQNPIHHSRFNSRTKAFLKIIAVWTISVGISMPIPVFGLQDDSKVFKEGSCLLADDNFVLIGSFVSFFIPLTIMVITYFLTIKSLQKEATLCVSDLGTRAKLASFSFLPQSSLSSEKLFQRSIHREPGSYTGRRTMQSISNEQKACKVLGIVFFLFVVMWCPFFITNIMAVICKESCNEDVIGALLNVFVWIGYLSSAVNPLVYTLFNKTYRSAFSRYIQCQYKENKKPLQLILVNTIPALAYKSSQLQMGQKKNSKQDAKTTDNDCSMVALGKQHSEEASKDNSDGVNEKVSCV

[2] = biological target: T1, 5-hydroxytryptamine receptor 7 (Homo sapiens, UniProt P34969); assay: Antagonist activity at human 5-HT7B receptor expressed in […] cells assessed as inhibition of 5-CT induced cAMP production at 10^-6 M after 30 mins by TR-FRET assay; assay type: functional, cell-based
T1 sequence (P34969 whole entry): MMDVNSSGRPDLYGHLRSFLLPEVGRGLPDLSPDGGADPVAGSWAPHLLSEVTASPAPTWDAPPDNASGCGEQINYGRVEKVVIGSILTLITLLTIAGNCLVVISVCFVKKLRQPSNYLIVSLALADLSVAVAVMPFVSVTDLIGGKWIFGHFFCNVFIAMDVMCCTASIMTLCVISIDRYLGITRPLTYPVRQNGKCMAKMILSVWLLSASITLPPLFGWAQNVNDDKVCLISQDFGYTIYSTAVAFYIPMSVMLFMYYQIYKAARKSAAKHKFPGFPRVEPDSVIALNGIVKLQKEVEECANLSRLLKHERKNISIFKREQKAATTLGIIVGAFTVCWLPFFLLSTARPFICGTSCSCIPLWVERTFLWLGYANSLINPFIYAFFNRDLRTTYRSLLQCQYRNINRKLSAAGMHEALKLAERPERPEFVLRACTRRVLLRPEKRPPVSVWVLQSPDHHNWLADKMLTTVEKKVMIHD

[3] = biological target: T1, 5-hydroxytryptamine receptor 7; assay: Antagonist activity at human 5-HT7B receptor expressed in CHO cells assessed as inhibition of 5-CT induced cAMP production at 10^-7 M after 30 mins by TR-FRET assay; assay type: functional, cell-based
[4] = species: Homo sapiens; assay: Selectivity index ratio of Ki for human 5-HT1A receptor to Ki for human 5-HT7B
[5] = biological target: T2, 5-hydroxytryptamine receptor 1A (Homo sapiens, UniProt P08908); assay: Displacement of [3H]-8-OH-DPAT from human 5-HT1A receptor expressed in HEK293 cells after 1 hr; assay type: cell-based
T2 sequence (P08908 whole entry): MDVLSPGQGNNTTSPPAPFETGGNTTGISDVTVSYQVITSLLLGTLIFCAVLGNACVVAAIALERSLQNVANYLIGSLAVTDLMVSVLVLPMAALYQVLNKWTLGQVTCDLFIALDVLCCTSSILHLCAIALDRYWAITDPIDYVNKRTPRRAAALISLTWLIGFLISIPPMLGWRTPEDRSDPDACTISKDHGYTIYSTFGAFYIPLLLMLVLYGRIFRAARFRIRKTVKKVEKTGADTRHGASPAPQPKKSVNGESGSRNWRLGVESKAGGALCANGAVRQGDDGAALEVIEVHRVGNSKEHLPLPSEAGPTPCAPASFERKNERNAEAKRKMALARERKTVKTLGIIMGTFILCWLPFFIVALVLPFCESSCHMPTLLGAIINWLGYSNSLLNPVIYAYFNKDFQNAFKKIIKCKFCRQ
Summary of the method: (§1)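 Competition binding on membranes from HEK293 cells stably expressing human 5-HT7b or 5-HT1A. Incubation 1 h, at 37 °C for 5-HT7b and at room temperature for 5-HT1A. Non-specific binding defined with 10 µM 5-HT.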

[6] = biological target: T1, 5-hydroxytryptamine receptor 7; assay: Displacement of [3H]-5-CT from human 5-HT7B receptor expressed in HEK293 cells after 1 hr; assay type: cell-based; summary of the method: as §1
[7] = tested on: Mus musculus; assay: Toxicity in ip dosed C57BL/6J mouse assessed as effect on spontaneous locomotory activity at MED measured over 1 min 15 secs; assay type: organism-based; conditions: in vivo
[8] = tested on: Mus musculus; assay: Toxicity in ip dosed C57BL/6J mouse assessed as effect on spontaneous locomotory activity at MED measured over 6 mins; assay type: organism-based; conditions: in vivo, 0.1 h
Summary of the method: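 Mice habituated 30 min in individual cages, then ambulation counted over a period matching each behavioural test: 6 min for the tail suspension test and 1 min 15 s for the four-plate test. Compounds given ip at the active doses.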

[9] = tested on: Mus musculus; assay: Antidepressant activity in C57BL/6J mouse assessed as average force at 40 mg/kg, ip measured over 6 mins by tail suspension test (reference value: 0.281 +/- 0.018 to 0.359 +/- 0.027 N); assay type: functional
[10] = tested on: Mus musculus; assay: Antidepressant activity in C57BL/6J mouse assessed as number of events at 20 mg/kg, ip measured over 6 mins by tail suspension test (reference value: 1325.1 +/- 77.8 to 1773.4 +/- 109.9); assay type: functional
[11] = tested on: Mus musculus; assay: Antidepressant activity in C57BL/6J mouse assessed as immobility time at 10 mg/kg, ip measured over 6 mins by tail suspension test (reference value: 160.7 +/- 12 to 170.6 +/- 9 sec); assay type: functional
[12] = tested on: Mus musculus; assay: Antidepressant activity in C57BL/6J mouse assessed as immobility time at 40 mg/kg, ip measured over 6 mins by tail suspension test (reference value: 160.7 +/- 12 to 170.6 +/- 9 sec); assay type: functional
[13] = tested on: Mus musculus; assay: Antidepressant activity in C57BL/6J mouse assessed as average force at 10 mg/kg, ip measured over 6 mins by tail suspension test (reference value: 0.281 +/- 0.018 to 0.359 +/- 0.027 N); assay type: functional
[14] = tested on: Mus musculus; assay: Antidepressant activity in C57BL/6J mouse assessed as average force at 20 mg/kg, ip measured over 6 mins by tail suspension test (reference value: 0.281 +/- 0.018 to 0.359 +/- 0.027 N); assay type: functional
[15] = tested on: Mus musculus; assay: Antidepressant activity in C57BL/6J mouse assessed as number of events at 40 mg/kg, ip measured over 6 mins by tail suspension test (reference value: 1325.1 +/- 77.8 to 1773.4 +/- 109.9); assay type: functional
[16] = tested on: Mus musculus; assay: Antidepressant activity in C57BL/6J mouse assessed as number of events at 10 mg/kg, ip measured over 6 mins by tail suspension test (reference value: 1325.1 +/- 77.8 to 1773.4 +/- 109.9); assay type: functional
[17] = tested on: Mus musculus; assay: Antidepressant activity in C57BL/6J mouse assessed as immobility time at 20 mg/kg, ip measured over 6 mins by tail suspension test (reference value: 160.7 +/- 12 to 170.6 +/- 9 sec); assay type: functional
[18] = tested on: Mus musculus; assay: Toxicity in ip dosed albino Swiss mouse assessed as effect on spontaneous locomotory activity at MED measured over 2 to 6 mins; assay type: organism-based; conditions: in vivo
Summary of the method: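 Male Albino Swiss mice (22–28 g) received drug i.p. 60 min before testing, in 1% aqueous Tween 80 or distilled water. Each mouse was habituated alone in a plastic cage for 30 min, then ambulation was counted from 2 to 6 min. Groups of 6–10 animals, each used once.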

[19] = tested on: Rattus norvegicus; assay: Antidepressant activity in ip dosed Wistar rat assessed as reduction in immobility time of rat by forced swim test; assay type: functional
Summary of the method: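 Male Wistar rats (220-250 g), ip injection 30 min before test. Day 1: 15-min pre-swim in a cylinder with 15 cm of water at 25 °C, then drying under a lamp. Next day: total immobility recorded over the whole 5-min test, with fresh water for each rat.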

[20] = tested on: Mus musculus; assay: Antidepressant activity in ip dosed C57BL/6J mouse assessed as reduction in immobility time of mouse by tail suspension test; assay type: functional; conditions: read-out: MED
[21] = tested on: Mus musculus; assay: Antidepressant activity in ip dosed albino Swiss mouse assessed as decrease in immobility time by forced swim test; assay type: functional, organism-based

Compound	Ratio Ki [4]	Ki [5]	Ki [6]	further results
CC(C)c1ccccc1OCCN1CCC(NS(=O)(=O)c2cccc(F)c2)CC1				Ki [1]: 0.178 µM; inhibition [2]: 99%; inhibition [3]: 70%
CC(C)c1cccc(OCCN2C3CCC2CC(NS(=O)(=O)c2cc(F)ccc2F)C3)c1 (stereo not given)	13	0.051 µM	0.004 µM	
CC(C)c1ccccc1OCCN1CC2CC1CN2S(=O)(=O)c1ccc(F)cc1 (stereo not given)	2	0.26 µM	0.162 µM	
CC(C)c1cccc(OCCN2C3CCC2CC(NS(=O)(=O)c2ccc(F)c(F)c2)C3)c1 (stereo not given)	11	0.099 µM	0.009 µM	
CN1C(=O)CN=C(c2ccccc2)c2cc(Cl)ccc21 [DIAZEPAM]				Activity [7]: Non-toxic; Activity [8]: Non-toxic
O=S(=O)(NC1CC2CCC(C1)N2CCOc1cccc(-c2ccccc2)c1)c1cccc(F)c1 (stereo not given)	10	0.123 µM	0.012 µM	
COc1ccccc1OCCN1CCC(NS(=O)(=O)c2ccc(F)cc2)CC1		0.463 µM	0.344 µM	
CC(C)(C)c1ccccc1OCCN1CCC(NS(=O)(=O)c2cccc(Cl)c2)CC1	25	1.85 µM	0.074 µM	
CC(C)c1ccccc1OCCN1CCC(NC(=O)Nc2cccc(Cl)c2)CC1	2	0.591 µM	0.264 µM	
O=S(=O)(NC1CN(CCOc2ccccc2-c2ccccc2)C1)c1cccc(Cl)c1	1	0.023 µM	0.02 µM	
O=S(=O)(NC1CC2CCC(C1)N2CCOc1cccc(-c2ccccc2)c1)c1ccc(F)cc1 (stereo not given)	12	0.17 µM	0.014 µM	
CC(C)(C)c1ccccc1OCCN1CCC(NS(=O)(=O)c2ccc(F)cc2)CC1	85	4.57 µM	0.054 µM	
O=S(=O)(NC1CCN(CCOc2ccccc2)CC1)c1ccc(F)cc1		1.76 µM	0.855 µM	
O=C(NC1CCN(CCOc2ccccc2-c2ccccc2)CC1)c1cccc(Cl)c1	1	0.148 µM	0.197 µM	
Cn1cc(S(=O)(=O)NC2CN(CCOc3ccccc3-c3ccccc3)C2)cn1	1	0.046 µM	0.04 µM	
CC(C)c1cccc(OCCN2C3CCC2CC(NS(=O)(=O)c2cccc(Cl)c2)C3)c1 (stereo not given)	52	0.206 µM	0.004 µM	
CN(C)CCCC1(c2ccc(F)cc2)OCc2cc(C#N)ccc21 (stereo not given) [CITALOPRAM]				Activity [7]: Non-toxic; Activity [9]: 0.398 N; Activity [10]: 1961.3; Time [11]: 148.7 s; Time [12]: 95.5 s; Activity [13]: 0.318 N; Activity [14]: 0.381 N; Activity [15]: 2053.1; Activity [16]: 1820.1; Time [17]: 103 s; Activity [18]: Non-toxic; MED [19]: inactive; Activity [8]: Non-toxic; minimal effective dose [20]: 20 mg/kg; inhibition [21]: Dose-dependent effect
O=S(=O)(NC1CC2CCC(C1)N2CCOc1cccc(-c2ccccc2)c1)c1ccc(F)c(F)c1 (stereo not given)	4	0.074 µM	0.02 µM	
O=S(=O)(NC1CCN(CCOc2ccccc2C2CCCC2)CC1)c1cccc(Cl)c1	33	0.556 µM	0.017 µM	

Compound	Ratio Ki [4]	Ki [5]	Ki [6]	further results
O=S(=O)(c1ccc(F)cc1)N1CC2CC1CN2CCOc1ccccc1-c1ccccc1 (stereo not given)	4	1.07 µM	0.292 µM	
Cc1ccccc1OCCN1CCC(NS(=O)(=O)c2ccc(F)cc2)CC1		0.745 µM	0.163 µM	
Nc1ccc(S(=O)(=O)NC2CCN(CCOc3ccccc3-c3ccccc3)CC2)cc1	16	0.407 µM	0.026 µM	
CC(C)c1cccc(C(C)C)c1OCCN1CCC(NS(=O)(=O)c2ccc(F)cc2)CC1		6.15 µM	1.92 µM	
CC(C)c1ccccc1OCCN1CCC(NS(=O)(=O)c2ccc(N)cc2)CC1	13	0.502 µM	0.039 µM	
CC(C)c1cccc(OCCN2C3CCC2CC(NS(=O)(=O)c2cnn(C)c2)C3)c1 (stereo not given)	6	0.431 µM	0.07 µM	
O=C(Nc1cccc(Cl)c1)NC1CCN(CCOc2ccccc2-c2ccccc2)CC1	4	0.718 µM	0.198 µM	
O=S(=O)(NC1CCN(CCOc2ccccc2-c2ccccc2)CC1)c1cccnc1	10	0.536 µM	0.053 µM	
CC(C)c1ccccc1OCCN1CCC(NS(=O)(=O)c2cccnc2)CC1	5	0.371 µM	0.072 µM	
CC(C)c1ccccc1OCCN1CC(NS(=O)(=O)c2cccc(F)c2)C1		0.028 µM		
O=S(=O)(NC1CCN(CCOc2ccccc2C2CCCC2)CC1)c1ccc(F)cc1	23	0.373 µM	0.016 µM	
CC(C)c1ccccc1OCCN1CC2CC1CN2S(=O)(=O)c1cccc(Cl)c1 (stereo not given)	2	0.393 µM	0.168 µM	
CC(C)Oc1ccccc1OCCN1CCC(NS(=O)(=O)c2ccc(F)cc2)CC1		0.197 µM	0.027 µM	
CC(C)c1ccccc1OCCN1CCC(NC(=O)c2ccc(F)cc2)CC1	1	0.199 µM	0.285 µM	
O=S(=O)(c1cccc(Cl)c1)N1CC2CC1CN2CCOc1ccccc1-c1ccccc1 (stereo not given)	8	2.67 µM	0.319 µM	
CC(C)c1ccccc1OCCN1CC(NS(=O)(=O)c2ccc(F)cc2)C1	6	0.045 µM	0.007 µM	
Cn1cc(S(=O)(=O)NC2CCN(CCOc3ccccc3C(C)(C)C)CC2)cn1	66	5.55 µM	0.084 µM	
CC(C)c1ccccc1OCCN1CCC(NC(=O)Nc2ccc(F)cc2)CC1	1	0.19 µM	0.201 µM	
